Source: PubChem BioAssay
Activity calls are given as the source filed them.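 How the source made its calls, unless noted: active means viability at or below 30% in both replicate assays; inconclusive means viability at or below 30% in just one of the two assays; inactive means the rest.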

Legend:
[1] = reducers of endogenous Her2 protein level, primary screen, SKBR3 breast tumor cells, AlphaScreen, ATP viability (AID 461;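 active means Her2 level under about 52% in both replicate screens, with viability over 70% of control, limit read from the data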;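 on Her2 level: lower value means less Her2 protein in the cells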;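 on viability: percent of carrier control wells set as 100% viability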); details: 18-24 h, measured here: SKBR3 viability, ATP luminescence, at 10 µM
[2] = target: Receptor tyrosine-protein kinase erbB-2 (Homo sapiens) (UniProt P04626); test: as above; details: 18-24 h, at 10 µM, stronger effect = lower value
[3] = SK-BR-3 cell growth inhibitors, pilot screen, 24 h, human (AID 572;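 active means viability at or below 10% of carrier control in both of two separate runs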;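 further: compound exposure lasted between 18 and 24 h rather than exactly 24 h; 100% = carrier-treated control wells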); details: SK-BR-3 viability, CellTiter-Glo luminescence, at 10 µM, stronger effect = lower value
[4] = HUVEC growth inhibition – cell-based, human, primary screen (AID 575); details: HUVEC proliferation, CellTiter-Glo luminescence, 72 h; at 10 µM; stronger effect = lower value;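 further: 100% = median of untreated cell wells with 0.1% DMSO on each plate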
Method in brief: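 system = HUVEC primary cells | amount = 1250 cells/well | buffer or medium = supplemented EBM, 2% fetal bovine serum | dosing = single-point 10 µM, DMSO 0.1% final | times = 72 h compound incubation | detection = CTG luminescence | read-out = % viability relative to median vehicle-well signal on each plate | control set = vehicle and MePR control wells | format = collagen-coated 384-well format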

[5] = growth inhibitors of H69AR lung tumor, primary screen, human, duplicate replicates (AID 580;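 active means viability at or under a set limit in both replicates, limit being median viability minus 3 SD, cut at about 48% in these data, passing the limit was not always enough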;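 further: 100% = mean luminescence of untreated wells and 0% = no signal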); details: H69AR lung tumor cells viability, ATP luminescence, 72 h; at 10 µM; stronger effect = lower value
[6] = reversal of MRP1-mediated doxorubicin resistance, pilot screen, H69AR cells, doxorubicin co-treatment (AID 601;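 active means viability loss from added drug above about 55%, and viability with drug at most 40%, in both replicates, limit read from the data, passing the limit was not always enough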); details: CellTiter-Glo, 72 h, at 10 µM; for differential viability (reversal): stronger effect = higher value
[7] = 384-well plate pilot, post-Golgi transport modulator project, inhibition of yeast transport mutant growth (AID 636; in the data active means inhibition above about 31%); details: absorbance 615 nm, about 18 h, stronger effect = higher value
[8] = growth suppression of yeast trafficking mutant, preliminary HTS, modulators of trafficking downstream of Golgi apparatus project, 1536-format plate, OD 615 nm (AID 637; in the data active means inhibition above about 30%); details: yeast transport mutant growth, absorbance 615 nm, 18 h; stronger effect = higher value
[9] = H69AR cells + 2 uM doxorubicin, measured here: viability with 2 uM doxorubicin, stronger effect = lower value
[10] = H69AR cells, compound alone cytotoxicity

Chain of Receptor tyrosine-protein kinase erbB-2 (Homo sapiens) (P04626 whole entry, looked up): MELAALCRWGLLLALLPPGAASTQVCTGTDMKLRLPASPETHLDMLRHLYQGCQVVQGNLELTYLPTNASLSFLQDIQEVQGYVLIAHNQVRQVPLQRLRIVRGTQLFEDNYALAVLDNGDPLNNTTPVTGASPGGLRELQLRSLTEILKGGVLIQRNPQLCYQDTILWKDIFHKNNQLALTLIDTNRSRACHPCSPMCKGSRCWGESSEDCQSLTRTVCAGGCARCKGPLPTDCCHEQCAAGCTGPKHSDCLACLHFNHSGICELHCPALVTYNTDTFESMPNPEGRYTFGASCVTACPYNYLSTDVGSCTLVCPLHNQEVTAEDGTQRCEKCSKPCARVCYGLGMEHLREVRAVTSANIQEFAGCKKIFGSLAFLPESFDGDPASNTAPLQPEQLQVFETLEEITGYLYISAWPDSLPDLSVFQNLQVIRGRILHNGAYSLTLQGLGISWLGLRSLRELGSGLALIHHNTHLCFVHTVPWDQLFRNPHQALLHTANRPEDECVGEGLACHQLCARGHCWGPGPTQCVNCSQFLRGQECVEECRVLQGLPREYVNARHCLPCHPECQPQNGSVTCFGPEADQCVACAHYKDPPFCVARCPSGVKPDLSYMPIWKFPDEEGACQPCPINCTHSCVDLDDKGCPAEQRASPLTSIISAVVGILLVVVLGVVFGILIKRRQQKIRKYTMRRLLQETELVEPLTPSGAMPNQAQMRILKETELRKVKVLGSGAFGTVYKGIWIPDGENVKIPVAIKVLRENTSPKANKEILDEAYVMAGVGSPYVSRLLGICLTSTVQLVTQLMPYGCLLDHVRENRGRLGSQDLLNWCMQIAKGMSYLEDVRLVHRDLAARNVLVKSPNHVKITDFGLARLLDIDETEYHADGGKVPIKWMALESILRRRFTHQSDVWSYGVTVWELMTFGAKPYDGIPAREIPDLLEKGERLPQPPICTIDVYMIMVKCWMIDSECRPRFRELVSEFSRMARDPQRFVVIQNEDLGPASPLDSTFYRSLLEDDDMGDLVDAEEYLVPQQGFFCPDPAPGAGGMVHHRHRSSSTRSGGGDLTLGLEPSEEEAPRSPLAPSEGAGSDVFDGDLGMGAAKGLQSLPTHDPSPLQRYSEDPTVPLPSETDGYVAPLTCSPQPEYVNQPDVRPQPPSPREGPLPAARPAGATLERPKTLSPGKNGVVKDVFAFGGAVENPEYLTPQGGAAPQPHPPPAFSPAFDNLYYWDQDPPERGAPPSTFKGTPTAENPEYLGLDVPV

Row | Compound | viability [1] [%] | Her2 level [2] | viability [3] | viability [4] | viability [5] | differential viability (reversal) ([6]; H69AR cells + 2 uM doxorubicin) | viability [6, 9] [%] | viability [6, 10] [%] | inhibition [7] | inhibition [8]
1 | Cc1ccc(NCc2nnc(SCC(=O)N3CCCCC3)n2CC2CCCO2)c(C)c1 (stereo not given) | 94.5 | 99% (inactive) | 94.5% (inactive) | 106% (inactive) | 88.7% (inactive) | 1.68% (inactive) | 87 | 88.7 | -6.8% (inactive) | 1.13% (inactive)
2 | Cc1ccc(OC(=O)CCc2c(C)nc3ncnn3c2C)cc1 | 102 | 96.5% (inactive) | 102% (inactive) | 95.9% (inactive) | 87.1% (inactive) | 5.46% (inactive) | 81.7 | 87.1 | 3.29% (inactive) | -9.09% (inactive)
3 | Cc1nc(-c2cccc(N)c2)cs1 | 103 | 94.5% (inactive) | 103% (inactive) | 84.3% (inactive) | 103% (inactive) | 6.14% (inactive) | 96.8 | 103 | -1.33% (inactive) | -2.3% (inactive)
4 | CCOC(=O)N1CCN(C(=O)COc2ccc(S(=O)(=O)NC3CCCCC3)cc2C)CC1 | 112 | 110% (inactive) | 112% (inactive) | 80.9% (inactive) | 98.9% (inactive) | 0.31% (inactive) | 98.5 | 98.9 | -0.4% (inactive) | -1.31% (inactive)
5 | O=C(NC1CCS(=O)(=O)C1)N1CCCCC1 (stereo not given) | 102 | 79.5% (inactive) | 102% (inactive) | 103% (inactive) | 89.6% (inactive) | 1.27% (inactive) | 88.3 | 89.6 | -5.92% (inactive) | -2% (inactive)
6 | CC(C)N(C(=O)CSc1nnc(NC(=O)C2CCC2)s1)C(C)C | 82.5 | 90.5% (inactive) | 82.5% (inactive) | 90.4% (inactive) | 92.9% (inactive) | 3.82% (inactive) | 89 | 92.9 | -1.47% (inactive) | -2.42% (inactive)
7 | c1c2c(cc3sc(N4CCCCC4)nc13)OCCO2 | 98 | 91.5% (inactive) | 98% (inactive) | 87% (inactive) | 75.4% (inactive) | 2.07% (inactive) | 73.3 | 75.4 | -4.93% (inactive) | 7.26% (inactive)
8 | CN(C)c1ccc(CNC2CC(C)(C)NC(C)(C)C2)cc1 | 91 | 112% (inactive) | 91% (inactive) | 94.2% (inactive) | 98.9% (inactive) | 7.67% (inactive) | 91.3 | 98.9 | -7.5% (inactive) | -6.07% (inactive)
9 | COc1ccc(N2CCN(Cc3nc(-c4ccc(Cl)cc4Cl)no3)CC2)cc1 | 117 | 83.5% (inactive) | 117% (inactive) | 70.5% (inactive) | 91.5% (inactive) | 9.36% (inactive) | 82.2 | 91.5 | -4.68% (inactive) | -5.57% (inactive)
10 | CC1CCN(C(=O)CCNS(=O)(=O)c2ccccc2)CC1 | 110 | 118% (inactive) | 110% (inactive) | 96.7% (inactive) | 92.8% (inactive) | 0.83% (inactive) | 92 | 92.8 | -3.9% (inactive) | -2.06% (inactive)
11 | COC(=O)c1cc(Br)c(=O)n(CCC2=CCCCC2)c1 | 81.5 | 99.5% (inactive) | 81.5% (inactive) | 92.5% (inactive) | 89.9% (inactive) | 1.54% (inactive) | 88.4 | 89.9 | -0.27% (inactive) | 6.89% (inactive)
12 | Cc1nc2ccccc2cc1C(=O)NCc1ccco1 | 130 | 90% (inactive) | 130% (inactive) | 91.3% (inactive) | 93.3% (inactive) | 8.23% (inactive) | 85.1 | 93.3 | -4.93% (inactive) | 7.42% (inactive)
13 | CCc1cc(C)cc(OCCNC(=O)c2ncn[nH]2)c1 | 117 | 110% (inactive) | 117% (inactive) | 89.7% (inactive) | 90.8% (inactive) | 9.78% (inactive) | 81.1 | 90.8 | -3.95% (inactive) | -1.29% (inactive)
14 | COCCN(CC(=O)NC1CCCCC1)C(=O)CSc1nc2ccccc2o1 | 98 | 96% (inactive) | 98% (inactive) | 90.8% (inactive) | 97.6% (inactive) | 4.13% (inactive) | 93.5 | 97.6 | -0.39% (inactive) | -5.24% (inactive)
15 | Cc1nc2sc(C(c3cccc(F)c3)N3CCCCC3)c(O)n2n1 (stereo not given) | 109 | 80% (inactive) | 109% (inactive) | 95.1% (inactive) | 99.5% (inactive) | 10.9% (inactive) | 88.6 | 99.5 | -4.79% (inactive) | -4.92% (inactive)
16 | O=C(CSc1nnc(Cn2nnc(-c3ccccc3)n2)n1-c1ccccc1)Nc1ccc(F)cc1 | 91 | 82% (inactive) | 91% (inactive) | 64.1% (inactive) | 75.7% (inactive) | 3.96% (inactive) | 71.8 | 75.7 | -1.45% (inactive) | 13.4% (inactive)

Row | Compound | viability [1] [%] | Her2 level [2] | viability [3] | viability [4] | viability [5] | differential viability (reversal) ([6]; H69AR cells + 2 uM doxorubicin) | viability [6, 9] [%] | viability [6, 10] [%] | inhibition [7] | inhibition [8]
17 | Cc1onc(-c2ccccc2Cl)c1C(=O)NCc1cccnc1 | 103 | 102% (inactive) | 103% (inactive) | 110% (inactive) | 94.5% (inactive) | 9.16% (inactive) | 85.4 | 94.5 | -4.8% (inactive) | 6.13% (inactive)
18 | CCc1nnc(NC(=O)CSc2nnc(CSc3nc(C)cc(C)n3)n2CC)s1 | 100 | 116% (inactive) | 100% (inactive) | 84.1% (inactive) | 88.7% (inactive) | 1.79% (inactive) | 86.9 | 88.7 | 0.77% (inactive) | 22.5% (inactive)
19 | CC(C)(C)C(=O)Oc1cc(N)n(S(=O)(=O)c2ccccc2)n1 | 93.5 | 101% (inactive) | 93.5% (inactive) | 102% (inactive) | 87.1% (inactive) | 3.59% (inactive) | 83.5 | 87.1 | 0.53% (inactive) | -5.27% (inactive)
20 | O=C(Cn1cnc2ccccc2c1=O)NCCC(=O)N1CCN(c2ccccc2)CC1 | 90.5 | 83.5% (inactive) | 90.5% (inactive) | 99.6% (inactive) | 92% (inactive) | 8.53% (inactive) | 83.5 | 92 | -3.25% (inactive) | -0.98% (inactive)
21 | COC(=O)c1ccccc1NC(=O)c1ccc(COc2ccccc2)o1 | 71.5 | 106% (inactive) | 71.5% (inactive) | 94.6% (inactive) | 98.3% (inactive) | 0.68% (inactive) | 97.6 | 98.3 | -6.13% (inactive) | -4.1% (inactive)
22 | CCN1CCN(c2ncnc3c2oc2nc(C)c4c(c23)CC(C)(C)OC4)CC1 | 91.5 | 122% (inactive) | 91.5% (inactive) | 98.3% (inactive) | 97% (inactive) | -1.16% (inactive) | 98.1 | 97 | -0.78% (inactive) | -3.17% (inactive)
23 | COc1cccc(N2CCN(Cc3cccnc3)CC2)c1 | 81.5 | 97.5% (inactive) | 81.5% (inactive) | 93% (inactive) | 87.8% (inactive) | -7.62% (inactive) | 95.4 | 87.8 | -0.38% (inactive) | 3.33% (inactive)
24 | O=C(c1ccco1)N1CCN(C(=O)c2cc3c(s2)-c2ccccc2OC3)CC1 | 91 | 113% (inactive) | 91% (inactive) | 107% (inactive) | 97% (inactive) | 2.87% (inactive) | 94.2 | 97 | 0.13% (inactive) | -1.64% (inactive)
25 | O=C1CC(N2CCC(C(=O)N3CCCCC3)CC2)C(=O)N1 (stereo not given) | 110 | 91.5% (inactive) | 110% (inactive) | 94.4% (inactive) | 96.9% (inactive) | 10% (inactive) | 86.8 | 96.9 | -2.63% (inactive) | 3.71% (inactive)
26 | Cc1cc(S(=O)(=O)NC2CCCCC2)ccc1OCC(=O)NCc1ccccn1 | 91.5 | 84% (inactive) | 91.5% (inactive) | 105% (inactive) | 99.1% (inactive) | 6.34% (inactive) | 92.8 | 99.1 | -0.53% (inactive) | 4.52% (inactive)
27 | Cn1cc(CN2CCc3ccccc3C2)c2ccccc21 | 80.5 | 82% (inactive) | 80.5% (inactive) | 90.4% (inactive) | 75.6% (inactive) | -8.43% (inactive) | 84.1 | 75.6 | -5.58% (inactive) | 3.93% (inactive)
28 | COc1ccc(CC(=O)NC2CCN(CC(=O)Nc3ccc4c(c3)OCCO4)CC2)cc1OC | 97.5 | 132% (inactive) | 97.5% (inactive) | 88.2% (inactive) | 106% (inactive) | 17% (inactive) | 89.1 | 106 | -2.37% (inactive) | -5.33% (inactive)
29 | COc1ccc(C(=O)Nc2ccc(S(=O)(=O)NC(C)=O)cc2)cc1 | 120 | 100% (inactive) | 120% (inactive) | 96.5% (inactive) | 93.1% (inactive) | -5.71% (inactive) | 98.8 | 93.1 | -4.13% (inactive) | -2.26% (inactive)
30 | Cn1c(=O)c2c(nc(SCc3nn[nH]n3)n2Cc2ccccc2F)n(C)c1=O | 97.5 | 97% (inactive) | 97.5% (inactive) | 94.4% (inactive) | 90.9% (inactive) | -2.83% (inactive) | 93.7 | 90.9 | -0.13% (inactive) | 1.27% (inactive)
31 | CC1(C)C(=O)Nc2ccccc2N1C(=O)COC(=O)Cn1cnc2ccccc2c1=O | 110 | 112% (inactive) | 110% (inactive) | 110% (inactive) | 96.3% (inactive) | 1.74% (inactive) | 94.5 | 96.3 | -3.55% (inactive) | -5.5% (inactive)
